Experiment [1] has as its system E. coli UTI89 K1F phage lysis inhibition, OD600 3 h. Put plainly: protection of UTI89 from K1F lysis – strain UTI89, C7 control, set 2, capsule biogenesis inhibitor project, dose response (AID 504543). As to conditions: for CC50: measured here: cytotoxicity. The gist of the method: (§1)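 Material: Escherichia coli UTI89 (K1 capsule) plus phage-resistant kpsM mutant / Medium: LB, 1:100 culture dilution / Reagent: K1F phage / Schedule: 1.25 h compound pre-incubation at 37 °C, 3 h phage exposure / Detection: OD600 absorbance / Control set: kpsM mutant, 1% DMSO wells / Replication: quadruplicate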

Assay in experiment [2]: as above
As to conditions: E. coli UTI89 K1F phage lysis inhibition, OD600 3 h; at 300 µM (top of the series). The method, boiled down: as §1

Active and inactive are the calls of the source.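 The calls were made as follows: active = phage lysis blocked by at least 50% at any tested concentration; inactive = the rest.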

In general, IC50 refers to the midpoint of a concentration-inhibition curve. The term CC50 denotes the concentration at which the toxic effect on the cells reaches its halfway point. For `N=C(N)SCCc1cccc(CCSC(=N)N)c1`, in experiment [1], the IC50 was 135 µM and the CC50 stood at 181 µM.
For `CCN(CC)c1ccc2c(-c3ccc(S(=O)(=O)O)cc3S(=O)(=O)O)c3ccc(=[N+](CC)CC)cc-3oc2c1`, the inhibition of phage lysis in experiment [2] is -8.77% (inactive). The compound also displayed a CC50 in experiment [1] of under 2.35 µM.
For `Cc1cccc(-c2cc(C(=O)O)c3ccccc3n2)c1` the same measures were -1.53% (inactive) and 138 µM.
Turning to `O=C(Nc1cccc(C2=NCCN2)c1)Nc1cccc(C2=NCCN2)c1`, the inhibition of phage lysis in experiment [2] was 14.2% (inactive). The same compound yielded a CC50 in experiment [1] of 69.1 µM.
Taken in the same sequence, the figures for `COc1cc(/C=N/N=C(N)N)ccc1OCc1ccccc1Cl` were -29.8% (inactive) and 11.4 µM.
For `COc1ccc(-c2cc(C(=O)O)c3ccccc3n2)cc1` the same measures were 1.1% (inactive) and 112 µM.
For `NC(N)=N/N=C/c1ccc(OCc2ccccc2)cc1` the same measures were -28.3% (inactive) and 9.38 µM.
On to `O=C1c2c(O)ccc(O)c2C(=O)c2c(NCCNCCO)ccc(NCCNCCO)c21`, for which, in experiment [1], the half-inhibitory concentration (IC50) is 201 µM and the CC50 is over 300 µM.

Values taken from PubChem BioAssay AID504543 (Southern Research Specialized Biocontainment Screening …, 2011).
